# According to ChEMBL document CHEMBL4354800, “Amphiphilic nebramine-based hybrids Rescue legacy antibiotics from intrinsic resistance in multidrug-resistant Gram-negative bacilli” (Eur J Med Chem, 2019):
# Tests used:
# Acinetobacter baumannii [1] = experiment: Synergistic antibacterial activity against multidrug-resistant Acinetobacter baumannii ATCC 17978 assessed as fractional inhibitory concentration index in presence of minocycline incubated for 18 hrs by broth dilution method; type: functional
# Escherichia coli = experiment: Antimicrobial activity against Escherichia coli 94474 incubated for 18 hrs by broth dilution method; type: functional; conditions: Escherichia coli, 94474, 18 h
# Summary of the method: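 CLSI broth microdilution. Overnight cultures were adjusted to 0.5 McFarland in saline, diluted 1:50 in Mueller-Hinton broth, and inoculated at a final 5 × 10^5 CFU/mL. Compounds were tested as 2-fold serial dilutions and incubated 18 h at 37 °C. MIC was the lowest concentration with no visible turbidity, confirmed by absorbance at 590 nm.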
# Acinetobacter baumannii [2] = experiment: Synergistic antibacterial activity against multidrug-resistant Acinetobacter baumannii AB110193 assessed as fractional inhibitory concentration index in presence of minocycline incubated for 18 hrs by broth dilution method; type: functional
# Klebsiella pneumoniae [3] = experiment: Synergistic antibacterial activity against Klebsiella pneumoniae 113254 assessed as fractional inhibitory concentration index in presence of rifampicin incubated for 18 hrs by broth dilution method; type: functional
# Summary of the method: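 Checkerboard titration of the adjuvant against the antibiotic, run under the CLSI microdilution conditions (MHB, 5 × 10^5 CFU/mL, 18 h, 37 °C). Each agent's FIC is its MIC in combination divided by its MIC alone; FICI is the sum of the two FICs. FICI ≤0.5 was read as synergy, >0.5–4.0 as no interaction, and >4.0 as antagonism.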
# Acinetobacter baumannii [4] = experiment: Potentiation of minocycline-induced antibacterial activity against multidrug-resistant Acinetobacter baumannii AB92247 assessed as fold reduction in minocycline MIC at 4.1 uM incubated for 18 hrs by broth dilution method; type: functional
# Klebsiella pneumoniae [5] = experiment: Potentiation of minocycline-induced antibacterial activity against Klebsiella pneumoniae 113250 assessed as fold reduction in minocycline MIC at 4.1 uM incubated for 18 hrs by broth dilution method; type: functional
# Summary of the method: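 Antibiotic MIC determined by CLSI broth microdilution (MHB, 5 × 10^5 CFU/mL, 18 h, 37 °C), once alone and once with a fixed concentration of the adjuvant. Potentiation is the ratio of the antibiotic MIC alone to its MIC in the presence of the adjuvant.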
# Pseudomonas aeruginosa [6] = experiment: Antimicrobial activity against XDR Pseudomonas aeruginosa PA264 infected in Galleria mellonella larvae assessed as survival rate at 100 mg/kg administered 2 hrs post-inoculation measured after 18 hrs relative to control; type: functional
# Summary of the method: (§1)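 G. mellonella larvae were injected with ~5 CFU of P. aeruginosa PA264 (10 µL of 5 × 10^2 CFU/mL in PBS) and held 2 h at 37 °C. A single 10 µL injection followed: monotherapy or rifampicin + compound (25+25, 50+50 or 75+75 mg/kg), with PBS as control. Larvae kept at 37 °C were scored every 6 h to 24 h; dead = no response to touch. n = 30 (two runs of 15); Kaplan-Meier.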
# Pseudomonas aeruginosa [7] = experiment: Antimicrobial activity against XDR Pseudomonas aeruginosa isolate PA264 infected in Galleria mellonella larvae assessed as survival rate at 25 mg/kg co-administered with 25 mg/kg rifampicin at 2 hrs post-inoculation measured after 18 hrs relative to control; type: functional; summary of the method: as §1
# Pseudomonas aeruginosa [8] = experiment: Antimicrobial activity against XDR Pseudomonas aeruginosa isolate PA264 infected in Galleria mellonella larvae assessed as increase in survival rate co-administered with rifampicin at 2 hrs post-inoculation measured every 6 hrs for upto 24 hrs; type: functional, organism-based
# Summary of the method: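 G. mellonella larvae each received an injection of about 5 CFU of PA264 (culture adjusted to 0.5 McFarland, then diluted in PBS to 5 × 10^2 CFU/mL) and were held 2 h at 37 °C. A single injection followed: rifampicin plus adjuvant at 25+25, 50+50 or 75+75 mg/kg, or PBS. Larvae were kept at 37 °C and scored every 6 h up to 24 h; no response to touch counted as dead. Total n=30 per group; Kaplan-Meier analysis.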
# Pseudomonas aeruginosa [9] = experiment: Potentiation of rifampicin-induced antibacterial activity against wild type Pseudomonas aeruginosa PAO1 assessed as fold reduction in rifampicin MIC at 4.1 uM incubated for 18 hrs by broth microdilution method; type: functional
# Summary of the method: (§2)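 CLSI broth microdilution. Overnight cultures were set to 0.5 McFarland in saline, diluted 1:50 in Mueller-Hinton broth to a final 5 × 10^5 CFU/mL, and incubated 18 h at 37 °C against 2-fold antibiotic dilutions. A fixed adjuvant level was present throughout. MIC = lowest concentration with no visible turbidity, confirmed at 590 nm. Potentiation = fold drop in antibiotic MIC versus antibiotic alone.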
# Pseudomonas aeruginosa [10] = experiment: Potentiation of ciprofloxacin-induced antibacterial activity against MDR/XDR Pseudomonas aeruginosa isolate PA262-101856 harboring GyrA T83I mutant assessed as fold reduction in ciprofloxacin MIC at 7.5 uM incubated for 18 hrs by broth microdilution method; type: functional
# Pseudomonas aeruginosa [11] = experiment: Potentiation of moxifloxacin-induced antibacterial activity against MDR/XDR Pseudomonas aeruginosa isolate 101885 harboring GyrA T83I mutant assessed as fold reduction in moxifloxacin MIC at 7.5 uM incubated for 18 hrs by broth microdilution method; type: functional; summary of the method: as §2
# Pseudomonas aeruginosa [12] = experiment: Potentiation of ciprofloxacin-induced antibacterial activity against MDR/XDR Pseudomonas aeruginosa isolate PA259-96918 harboring GyrA T83I mutant assessed as fold reduction in ciprofloxacin MIC at 7.5 uM incubated for 18 hrs by broth microdilution method; type: functional
# Pseudomonas aeruginosa [13] = experiment: Potentiation of moxifloxacin-induced antibacterial activity against MDR/XDR Pseudomonas aeruginosa isolate 101243 devoid of GyrA T83I mutant assessed as fold reduction in moxifloxacin MIC at 7.5 uM incubated for 18 hrs by broth microdilution method; type: functional; summary of the method: as §2
# Pseudomonas aeruginosa [14] = experiment: Potentiation of minocycline-induced antibacterial activity against MDR/XDR Pseudomonas aeruginosa isolate 101885 harboring GyrA T83I mutant assessed as fold reduction in minocycline MIC at 7.5 uM incubated for 18 hrs by broth microdilution method; type: functional
# Pseudomonas aeruginosa [15] = experiment: Potentiation of minocycline-induced antimicrobial activity against MDR/XDR Pseudomonas aeruginosa isolate 101885 harboring GyrA Thr83Ile mutant assessed as minocycline MIC50 incubated for 18 hrs by broth microdilution method (reference value: 16 microg/ml); type: functional; conditions: isolate 101885, 18 h
# Pseudomonas aeruginosa [16] = experiment: Potentiation of minocycline-induced antimicrobial activity against MDR/XDR Pseudomonas aeruginosa isolate PA260-97103 harboring GyrA Thr83Ile mutant assessed as minocycline MIC50 incubated for 18 hrs by broth microdilution method (reference value: 16 microg/ml); type: functional; conditions: isolate PA260-97103, 18 h
# Pseudomonas aeruginosa [17] = experiment: Potentiation of minocycline-induced antimicrobial activity against MDR/XDR Pseudomonas aeruginosa isolate PA259-96918 harboring GyrA Thr83Ile mutant assessed as minocycline MIC80 incubated for 18 hrs by broth microdilution method (reference value: 32 microg/ml); type: functional; conditions: isolate PA259-96918, 18 h
# Pseudomonas aeruginosa [18] = experiment: Potentiation of minocycline-induced antimicrobial activity against MDR/XDR Pseudomonas aeruginosa isolate PA262-101856 harboring GyrA Thr83Ile mutant assessed as minocycline MIC80 incubated for 18 hrs by broth microdilution method (reference value: 32 microg/ml); type: functional; conditions: isolate PA262-101856, 18 h
Structure (SMILES),fractional inhibitory concentration index (FICI) (Acinetobacter baumannii [1]),MIC (Escherichia coli) [µg/mL],fractional inhibitory concentration index (FICI) (Acinetobacter baumannii [2]),fractional inhibitory concentration index (FICI) (Klebsiella pneumoniae [3]),fold change (FC) (Acinetobacter baumannii [4]),fold change (FC) (Klebsiella pneumoniae [5]),survival at 100 mg/kg (Pseudomonas aeruginosa [6]) [%],survival at 25 mg/kg (Pseudomonas aeruginosa [7]) [%],Activity (Pseudomonas aeruginosa [8]),fold change (FC) (Pseudomonas aeruginosa [9]),fold change (FC) (Pseudomonas aeruginosa [10]),fold change (FC) (Pseudomonas aeruginosa [11]),fold change (FC) (Pseudomonas aeruginosa [12]),fold change (FC) (Pseudomonas aeruginosa [13]),fold change (FC) (Pseudomonas aeruginosa [14]),MIC50 (Pseudomonas aeruginosa [15]) [µg/mL],MIC50 (Pseudomonas aeruginosa [16]) [µg/mL],MIC80 (Pseudomonas aeruginosa [17]) [µg/mL],MIC80 (Pseudomonas aeruginosa [18]) [µg/mL]
Cl.Cl.Cl.Cl.Cl.NC[C@H]1O[C@H](O[C@H]2[C@H](OCCCCCCCCCCCCN3CCN(c4cc5c(cc4F)c(=O)c(C(=O)O)cn5C4CC4)CC3)[C@@H](O)[C@H](N)C[C@@H]2N)[C@H](N)C[C@@H]1O,0.52,> 128,>1,0.047,2,2,0,33,Dose-dependent effect,>=256,,,,,,,,,
COc1c(N2C[C@@H]3CCCN(CCCCCCCCCCCCO[C@@H]4[C@@H](O)[C@H](N)C[C@H](N)[C@H]4O[C@H]4O[C@H](CN)[C@@H](O)C[C@H]4N)[C@@H]3C2)c(F)cc2c(=O)c(C(=O)O)cn(C3CC3)c12.Cl.Cl.Cl.Cl.Cl,,,,,,,,,,,4,4,4,32,16,0.5,0.5,1,1
